Among the data in ChEMBL document CHEMBL4406852, “Combating fluconazole-resistant fungi with novel β-azole-phenylacetone derivatives” (Eur J Med Chem, 2019) are MIC values, retold here.

Converted amounts (≈) assume the structure as drawn.

Common to all, as to format: functional
For experiment [1], the system named is Candida albicans. In words: Antifungal activity against fluconazole-resistant Candida albicans CaR assessed as reduction in fungal growth incubated for 24 hrs by serial dilution method. Put shortly:
(§1)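 Fluconazole-resistant C. albicans clinical isolates (17# and CaR from AIDS patients; 632, 901, 904 from clinic) tested by CLSI broth dilution MIC in RPMI 1640 buffered to pH 7.0 with MOPS. Compounds dissolved in DMSO, serially diluted to final 0.03–16 or 0.125–64 μg/mL; inoculum 1–5 × 10^3 CFU/mL; 35 °C, 24 h. MIC = lowest concentration inhibiting visible growth; fluconazole and itraconazole as controls.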

In experiment [2] the test system is Candida albicans. In words: Antifungal activity against Candida albicans SC5314 assessed as reduction in fungal growth incubated for 24 hrs by serial dilution method. The note with it: SC5314, 24 h. The gist of the method:
(§2)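 MIC by CLSI broth microdilution in RPMI 1640 buffered to pH 7.0 with MOPS. Compounds dissolved in DMSO and serially diluted to final 0.03–16 or 0.125–64 µg/mL. Inoculum 1–5 × 10^3 CFU/mL. Incubation 35 °C, 24 h. Drug-free growth and fungus-free blank controls. MIC is the lowest concentration preventing visible growth.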

The test system of experiment [3] is Candida albicans. Kind of experiment: Antifungal activity against Candida albicans GIM 2.194 assessed as reduction in fungal growth incubated for 24 hrs by serial dilution method. The note with it: GIM 2.194, 24 h. Put shortly:
as §2

Experiment [4] relates to Candida tropicalis. In words: Antifungal activity against Candida tropicalis GIM 2.183 assessed as reduction in fungal growth incubated for 24 hrs by serial dilution method. The note with it: GIM 2.183, 24 h. Put shortly: as §2
The subject of experiment [5] is Nakaseomyces glabratus. In words: Antifungal activity against Candida glabrata assessed as reduction in fungal growth incubated for 24 hrs by serial dilution method. The gist of the method: as §2
The subject of experiment [6] is Candida parapsilosis. Kind of experiment: Antifungal activity against Candida parapsilosis GIM 2.190 assessed as reduction in fungal growth incubated for 24 hrs by serial dilution method. The note with it: Lodderomyces parapsilosis, GIM 2.190, 24 h. Put shortly:
as §2

For experiment [7], the system named is Candida albicans. In words: Antifungal activity against fluconazole-resistant Candida albicans 17 assessed as reduction in fungal growth incubated for 24 hrs by serial dilution method. The note with it: Candida albicans, 17, 24 h. Put shortly: as §1
Experiment [8] concerns Candida albicans. In words: Antifungal activity against fluconazole-resistant Candida albicans 632 assessed as reduction in fungal growth incubated for 24 hrs by serial dilution method. The note with it: Candida albicans, 632, 24 h. The gist of the method: as §1
For experiment [9], the system named is Candida albicans. In words: Antifungal activity against fluconazole-resistant Candida albicans 901 assessed as reduction in fungal growth incubated for 24 hrs by serial dilution method. The note with it: Candida albicans, 901, 24 h. The gist of the method: as §1
Experiment [10] concerns Candida albicans. Kind of experiment: Antifungal activity against fluconazole-resistant Candida albicans 904 assessed as reduction in fungal growth incubated for 24 hrs by serial dilution method. The note with it: Candida albicans, 904, 24 h. The gist of the method: as §1

What is called MIC is the lowest concentration that inhibits growth of the organism. For the compound `O=C(NC(Cn1ccnc1)C(=O)c1cccc(F)c1)c1ccc(-c2ccccc2)cc1F` (stereo not given), the minimal inhibitory concentration (MIC) in experiment [1] stood at 2 µg/mL (≈ 4.64 µM); in experiment [2], 0.125 µg/mL (≈ 0.29 µM); in experiment [3] it was 0.5 µg/mL (≈ 1.16 µM); in [4], 0.5 µg/mL (≈ 1.16 µM); in [5], 2 µg/mL (≈ 4.64 µM); in [6], 0.5 µg/mL (≈ 1.16 µM). For the same compound, the MIC in [7] was 4 µg/mL (≈ 9.27 µM); in experiment [8], above 64 µg/mL; in experiment [9] it was 2 µg/mL (≈ 4.64 µM); in [10] it was 32 µg/mL (≈ 74.2 µM).
On to `O=C(NC(Cn1ccnc1)C(=O)c1ccc(Cl)cc1)c1ccc(-c2ccccc2)cc1F` (stereo not given), for which the MIC was above 64 µg/mL in experiment [1]; 0.06 µg/mL (≈ 0.134 µM) in experiment [2]; 0.5 µg/mL (≈ 1.12 µM) in experiment [3]; 0.06 µg/mL (≈ 0.134 µM) in experiment [4]; 0.25 µg/mL (≈ 0.558 µM) in experiment [5]; 0.125 µg/mL (≈ 0.279 µM) in [6]. Also, the MIC is above 64 µg/mL in [7], above 64 µg/mL in experiment [8], above 64 µg/mL in experiment [9] and 32 µg/mL (≈ 71.4 µM) in experiment [10].
`O=C(NC(Cn1ccnc1)C(=O)c1ccc(F)cc1)c1ccc(-c2ccccc2)cc1` (stereo not given): the MIC in experiment [1] was above 64 µg/mL; in experiment [2], 0.06 µg/mL (≈ 0.145 µM); in experiment [3], 0.25 µg/mL (≈ 0.605 µM); in experiment [4], 0.25 µg/mL (≈ 0.605 µM); in [5], 0.5 µg/mL (≈ 1.21 µM); in experiment [6], 0.25 µg/mL (≈ 0.605 µM). In addition, the MIC was above 64 µg/mL in experiment [7], 2 µg/mL (≈ 4.84 µM) in experiment [8], 1 µg/mL (≈ 2.42 µM) in experiment [9] and 2 µg/mL (≈ 4.84 µM) in experiment [10].
Regarding `O=C(NC(Cn1ccnc1)C(=O)c1cccc(Cl)c1)c1ccc(-c2ccccc2)cc1F` (stereo not given), the MIC is above 64 µg/mL in [1]; 0.06 µg/mL (≈ 0.134 µM) in experiment [2]; 0.125 µg/mL (≈ 0.279 µM) in experiment [3]; 0.03 µg/mL (≈ 0.067 µM) in experiment [4]; 0.25 µg/mL (≈ 0.558 µM) in [5]; 0.125 µg/mL (≈ 0.279 µM) in experiment [6]. Moreover, the MIC in [7], in experiment [8], in experiment [9] and in experiment [10] was above 64 µg/mL in each case.
For the compound `O=C(NC(Cn1ccnc1)C(=O)c1cccc(Cl)c1)c1ccc(-c2ccccc2)c(F)c1` (stereo not given), the MIC was above 64 µg/mL in experiment [1]; 0.06 µg/mL (≈ 0.134 µM) in [2]; 0.125 µg/mL (≈ 0.279 µM) in experiment [3]; 0.125 µg/mL (≈ 0.279 µM) in [4]; 0.25 µg/mL (≈ 0.558 µM) in experiment [5]; 0.5 µg/mL (≈ 1.12 µM) in experiment [6]. For the same compound, the MIC in experiment [7] was above 64 µg/mL; in experiment [8], 4 µg/mL (≈ 8.93 µM); in experiment [9], 4 µg/mL (≈ 8.93 µM); in [10], 4 µg/mL (≈ 8.93 µM).
For `O=C(NC(Cn1ccnc1)C(=O)c1ccccc1)c1ccc(-c2ccccc2)cc1F` (stereo not given), the MIC in [1] came out at 4 µg/mL (≈ 9.67 µM); in [2], 0.125 µg/mL (≈ 0.302 µM); in experiment [3], 0.25 µg/mL (≈ 0.605 µM); in experiment [4], 0.06 µg/mL (≈ 0.145 µM); in experiment [5], 0.5 µg/mL (≈ 1.21 µM); in [6], 0.125 µg/mL (≈ 0.302 µM). Moreover, the MIC in [7] is 2 µg/mL (≈ 4.84 µM); in experiment [8], 32 µg/mL (≈ 77.4 µM); in experiment [9], above 64 µg/mL; in experiment [10], 8 µg/mL (≈ 19.3 µM).
